Compound activity: PubChem BioAssay, several laboratories
Only some compounds are listed: those with a hit (about 4.3% of all), similar ones and a draw of the others.
MC4R antag cAMP: blocks human MC4R cAMP signaling; P32245; MC4R-expressing cells, MTII-stimulated cAMP, LANCE TR-FRET; inhibition, % at 6.5 µM; 0.48% of 360,000 active; AID 540295;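 active = inhibition above its plate's cutoff, the mean of tested wells on that plate plus 3 SD, cut at about 29% in these data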;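 also: 0% = Melanotan II alone and 100% = Melanotan II plus saturating MCL0020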
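system = U2OS cells with stable human MC4R expression | also added = Melanotan II challenge after compound preincubation | dosing = one concentration, 6.5 µM nominal | incubation = compound 30 min, challenge 1 h, detection 1 h | measured by = TR-FRET with Eu-cAMP and labeled anti-cAMP, 671 nm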
MC4R ag barr: activates human MC4R beta-arrestin recruitment | activation, % at 8.9 µM | 0.98% of 360,000 active | U2OS MC4R beta-arrestin complementation, luminescence; percent of melanotan II response, DMSO zero;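 active = activation above a per-plate cutoff, the mean activation of sample wells on that plate plus 3 SD, cut at about 8% in these data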
TAAR1 ag: agonists of human TAAR1; Q96RJ0; CHO RD-HGA16 TAAR1, Fluo-8 calcium fluorescence; vehicle wells 0%, saturating PEA agonist 100%; activation, % at 3 µM; 0.99% of 360,000 active; AID 624467;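 active = activation above the mean activation of all test compounds in the run plus 3 SD, cut at about 38% in these data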
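System: CHO RD-HGA16 cells carrying human TAAR1 plus Gα16; Incubation: 17-24 h seeding, 75 min 37 °C dye, 30 min RT; Measured by: Fluo-8 fluorescence, 5 s baseline then 140 s kinetic read; Control set: DMSO and PEA EC100; Replication: single well for each compound.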
m5-HT2A agonist: agonists of mouse serotonin 5-HT2A receptor (HTR2A); CHO-K1 mHTR2A beta-arrestin complementation, luminescence; percent of 30 µM serotonin response; activation, % at 7.6 µM; 0.66% of 360,000 active;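 active = activation above a run cutoff, the mean activation of all tested compounds plus 3 SD, cut at about 14% in these data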;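 also: 0% = plate median of compound wells and 100% = 30 µM serotonin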
Target sequence (P35363 whole entry, looked up): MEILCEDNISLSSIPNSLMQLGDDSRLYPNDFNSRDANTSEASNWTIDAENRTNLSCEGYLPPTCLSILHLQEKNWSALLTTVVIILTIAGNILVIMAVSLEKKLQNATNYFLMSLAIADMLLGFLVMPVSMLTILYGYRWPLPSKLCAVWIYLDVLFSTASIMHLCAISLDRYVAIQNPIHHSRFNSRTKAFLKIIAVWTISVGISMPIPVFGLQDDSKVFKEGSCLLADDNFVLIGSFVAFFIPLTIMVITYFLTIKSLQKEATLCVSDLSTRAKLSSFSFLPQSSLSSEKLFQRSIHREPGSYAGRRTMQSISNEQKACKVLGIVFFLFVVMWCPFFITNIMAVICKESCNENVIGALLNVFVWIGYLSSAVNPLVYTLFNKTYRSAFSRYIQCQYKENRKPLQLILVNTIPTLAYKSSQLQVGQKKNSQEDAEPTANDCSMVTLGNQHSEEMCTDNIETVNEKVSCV
B2AR ag: agonists of human beta-2 adrenergic receptor inducing internalization; response, % (test concentration not listed); Am2.2-beta2AR cells, FAP receptor internalization, flow cytometry; 0.43% of 340,000 active;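 active = response above a set limit, near 3 SD of response in nonfluorescent compounds, cut at about 42% in these data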
TAAR1 antagonist: antagonists of human TAAR1; Q96RJ0; CHO RD-HGA16 TAAR1, Fluo-8 calcium fluorescence, antagonist; inhibition, % at 3 µM; 1.5% of 360,000 active; AID 624466;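 active = inhibition above a per-plate cutoff, the mean inhibition of test compounds on that plate plus 3 SD, cut at about 49% in these data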;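 also: 0% = DMSO plus EC80 beta-PEA response and 100% = DMSO alone without agonist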
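System: CHO RD-HGA16 cells bearing hTAAR1. Reagent: EC80 β-phenethylamine stimulus. Schedule: seeding 17-24 h prior, 75-min 37 °C, 30-min RT dye loading. Signal: Fluo-8 intracellular calcium dye fluorescence, real-time kinetic reads. Read-out: % inhibition from peak post-agonist over basal fluorescence ratio. Benchmarks: vehicle wells and EC80 agonist wells. Replicates: n of 1.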
MC4R barr conf: human MC4R beta-arrestin agonism confirmation. activation, % at 8.9 µM. 31% of 2,400 active. U2OS MC4R beta-arrestin recruitment, luminescence; scaled DMSO 0%, Melanotan II 100%. AID 602192. shares compounds with MC4R ag barr;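 active = mean activation across replicates above the hit cutoff set in the earlier primary screen, cut at about 8% in these data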
MOR-DOR barr ag: activates mu-delta opioid heterodimer, MC4R agonist counter-screen. shares compounds with MC4R ag barr. U2OS PathHunter beta-arrestin, beta-gal luminescence; percent of deltorphin B response, DMSO zero. activation, % at 9.2 µM. 5.8% of 2,400 active. AID 602194;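 active = mean activation across replicates exceeds the hit threshold derived in the earlier primary screen, cut at about 18% in these data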;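 also: 100% = deltorphin B at 0.9 µM final and 0% = DMSO alone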
* marks the source's active call; other numbers are inactive results; / = no result given.

SMILES	MC4R antag cAMP	MC4R ag barr	TAAR1 ag	m5-HT2A agonist	B2AR ag	TAAR1 antagonist	MC4R barr conf	MOR-DOR barr ag
Cc1cccc(CC(=O)NCCS(=O)(=O)N2CCN(c3cccc(Cl)c3)CC2)c1	9	-5	2	-4	3	4	/	/
CCOC(=O)c1c(C)[nH]c(C(=O)COC(=O)CCSc2ccccc2)c1C	12	6	-2	0	0	-7	/	/
CCCSc1nnc2n(-c3ccccc3OC)c(=O)c3c4c(sc3n12)CCC4	2	-2	2	8	0	14	/	/
Cc1cccc2[nH]c3c(=O)n(CCN4CCNCC4)cnc3c12	2	0	1	10	-8	-1	/	/
CC1=CC(C)(C)n2c(O)c(N=NC(N)=S)c3cc(C)cc1c32	-2	16*	3	-3	-8	-10	14*	5
C=CCNC(=S)NNc1nc2c(c(=O)[nH]1)C1(CCCCC1)Cc1ccccc1-2	6	15*	7	8	5	1	-3	6
CC(OC(=O)c1cc2sccc2n1C)C(=O)NCc1ccc2c(c1)OCO2 (centres undefined)	10	13*	12	10	4	14	-1	2
O=C(Nc1ccccc1)c1ccc(OC(=O)c2ccccc2)cc1	-2	9.8*	0	-5	-1	2	5	2
CCn1c(CC(=O)Nc2ccc(C)c(Cl)c2)nnc1SCCOc1ccc(OC)cc1	-5	11*	18	-3	-5	18	0	7
COc1ccc(CC(=O)Nc2ccc(N3CCCC3)c(C)c2)cc1	-1	-1	0	-2	8	-14	/	/
CCN(C[C@H]1N[C@@](C)(C(=O)OC)[C@H]2C(=O)N(C)C(=O)[C@@H]12)C(=O)COc1ccccc1	8	-2	1	-2	-6	-13	/	/
COc1ccc(C(NC(=O)C2CCN(CCOc3ccc(Cl)cc3Cl)CC2)c2cccs2)cc1 (centres undefined)	5	111*	21	-3	/	13	32*	11
c1ccc2c(c1)oc1c(Nc3ccc4c(c3)OCO4)ncnc12	-2	11*	8	-2	11	-3	2	8
Cc1ccccc1OCC(=O)N/N=C/C=C/c1ccccc1	-5	10*	4	1	0	-5	3	8
Cc1csc(=O)n1CCC(=O)NCc1ccc(F)cc1	-2	-2	2	-5	10	-11	/	/
CCN(CC)S(=O)(=O)c1ccc(C)c(NC(=O)COc2ccc(Cl)cc2Br)c1	-17	9.7*	-1	-6	-8	-9	29*	40*
CCCOC(=O)c1cccc(Nc2nc(-c3cccnc3)nc3ccccc23)c1	21	26*	11	0	1	62*	17*	11
COc1ccc(-c2nc3c(Br)c(N)c(Br)cc3o2)cc1	9	11*	/	-1	-4	/	8	4
CCN=C1SC(CC(=O)NC(C)C)C(=O)N1CC (centres undefined)	6	1	16	0	5	18	/	/
Cc1c(Cl)cccc1NC(=S)N1CCCCCC1	0	4	0	-6	11	-4	/	/
CCOC(=O)c1c(C)[nH]c(C(=O)Cn2nnc(-c3ccc(Cl)cc3)n2)c1C	10	18*	3	-6	-6	9	11*	5
CCOC(=O)C1=CCC(c2ccccc2)N(S(C)(=O)=O)C1 (centres undefined)	/	/	4	/	/	-9	/	/
CC(C)OC(=O)c1c(NC(=O)Cn2cnc([N+](=O)[O-])n2)sc2c1CCCC2	11	9.9*	5	1	8	-8	0	4
CCCN(C(=O)c1c(CC)noc1C)c1c(N)n(Cc2ccccc2)c(=O)[nH]c1=O	12	-2	2	2	-6	-30	/	/
